From PubChem BioAssay
Neddylation inh: cullin neddylation inhibition | TR-FRET cullin neddylation, biochemical | inhibition, % at 25 µM | AID 651699 | P61081+Q13564 | 360,000 tested, 0.58% active; in the data active = inhibition above about 36%
UCH37 DUB inh: blocks the human deubiquitinase UCH37. Q9Y5K5. purified proteasome/UCH37, Ub-AMC cleavage fluorescence. inhibition, % (test concentration not listed). 330,000 tested, 0.33% active;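 active = mean inhibition over replicate wells above about 20%, limit read from the data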;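 note: 0% = compound-free wells with enzyme and 100% = wells lacking proteasome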
Target sequence (Q9Y5K5 whole entry, looked up): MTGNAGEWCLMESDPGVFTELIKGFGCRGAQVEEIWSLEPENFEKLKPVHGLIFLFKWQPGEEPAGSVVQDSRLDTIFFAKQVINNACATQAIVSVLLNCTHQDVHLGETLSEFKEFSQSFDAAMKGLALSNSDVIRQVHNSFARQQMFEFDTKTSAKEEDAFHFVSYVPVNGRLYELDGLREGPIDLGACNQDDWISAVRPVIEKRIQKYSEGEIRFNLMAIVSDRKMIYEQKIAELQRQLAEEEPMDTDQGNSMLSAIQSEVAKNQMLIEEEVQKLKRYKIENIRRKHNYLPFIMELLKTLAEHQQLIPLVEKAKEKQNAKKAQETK
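Test system – human UCH37 enzyme supplied as purified proteasome complex · Incubation – 30 min preincubation with enzyme, 25 min cleavage at room temperature · Detection – AMC fluorescence from Ub-AMC cleavage, excitation 355 nm, emission 460 nm · Benchmarks – no-proteasome wells (full inhibition) and compound-free wells (no inhibition)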
Fh CTSL1 inh: blocks F. hepatica cathepsin L1 in PFM18AAP counter-screen. 300,000 tested, 0.49% active. recombinant F. hepatica cathepsin L1, Z-Leu-Arg-MCA fluorescence. inhibition, % at 5.96 µM. AID 1906;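 active = inhibition above the mean of all tested compounds plus 3 SD, set per screening campaign, cut at about 17% in these data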;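 note: 0% = plate median of test compound wells and 100% = 1 µM Z-Phe-Ala-diazomethylketone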
SUMO HTRF inh: SUMOylation inhibition | P63279 | HTRF SUMOylation assay, SAE1/SAE2 + UBC9, in vitro | inhibition, % at 35 µM | 290,000 tested, 0.36% active | AID 2006; in the data active = inhibition above about 50%, passing the limit was not always enough
Target sequence (P63279 whole entry, looked up): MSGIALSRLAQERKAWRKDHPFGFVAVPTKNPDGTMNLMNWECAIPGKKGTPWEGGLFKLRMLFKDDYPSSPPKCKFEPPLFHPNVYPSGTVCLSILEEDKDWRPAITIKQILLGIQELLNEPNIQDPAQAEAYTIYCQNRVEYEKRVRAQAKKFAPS
* = called active by the depositor; · = no result shown. Shown are actives, neighbours in structure and some others; about 1.4% of the full set was active somewhere.

SMILES	Neddylation inh	UCH37 DUB inh	Fh CTSL1 inh	SUMO HTRF inh
O=C1Nc2ccc(Br)cc2/C1=C/C1CC=CCC1 (stereo not given)	2	2	28*	-8
CCCc1cc(C(=O)Nc2ccc(C(C)=O)cc2)no1	-7	4	17*	-9
O=C1c2ccccc2C(=O)c2[nH]cnc21	-101	·	·	15
CC(C)C(=O)c1ccc(O)c(O)c1	4	6	-1	9
COc1ccc(/C(O)=C2/C(=O)C(=O)N(CCCN(C)C)C2c2ccc(Cl)cc2)cc1OC (stereo not given)	-6	24*	-5	·
CC(=NNC(=O)Cn1cnc2ccccc21)c1cccs1	·	2	·	·
CCOc1ccc(C2C=C(c3ccc(F)cc3)Nc3ncnn32)cc1 (stereo not given)	·	-27	-2	45
COc1cc(C(=O)Nc2c(C)cc(C)cc2C)c([N+](=O)[O-])cc1OC	-18	5	22*	6
N#CCCn1cc(C=N/N=C2\NC(=O)C(CC(=O)O)S2)c(-c2ccc(F)cc2)n1 (stereo not given)	·	5	·	·
CC(=O)c1ccc(NC(=O)CC2Nc3cccc4cccc(c34)NC2=O)cc1 (stereo not given)	-17	2	4	96*
CC1(OC(=O)C2CCCC2)C(=O)C=C2C=C(c3ccsc3)N(Cc3ccco3)C=C2C1=O (stereo not given)	-45	2	22*	28
O=C(NN=Cc1ccc(F)cc1)c1cc(-c2ccccn2)nc2ccccc12	·	-2	·	·
O=C(NC1CCCCC1)N1CCCCCCC1	9	5	18*	22
COc1ccc(N=Cc2nc(-c3ccccc3)oc2OC(=O)c2ccccc2)cc1	19	2	22*	1
Cc1ccc(C23CC4CC(CC(NC(=O)NN)(C4)C2)C3)cc1	-11	3	28*	-13
COc1ccc(C=NNc2nc(-c3cccc(S(=O)(=O)N4CCCC4)c3)cs2)cc1OC	·	-22	·	·
Cc1ccc(-c2cc(C(=O)N/N=C/c3ccco3)n[nH]2)s1	-8	·	1	63*
COc1cc(NC(=S)Nc2cccnc2)cc(OC)c1	5	2	0	72*
CCOC(=O)C1=C(C)NC(C)=C(C(=O)OCC)C1C(=O)OCC(N)=O	17	-35	0	2
O=C(Cn1nnc(N2CCCC2)n1)NN=Cc1ccc(Cl)cc1	·	3	·	·
O=[N+]([O-])c1nn(-c2ccc(Cl)cc2)n(O)c1=NCc1ccncc1	-49	5	18*	6
COc1ccc2c(c1)C(C)=CC(C)(C)N2S(=O)(=O)c1ccc(C)cc1	-4	23*	-4	7
CCOc1ccccc1NC(=O)c1cccc(NC(=O)CC(c2ccccc2)c2ccccc2)c1	12	1	18*	10
COC(=O)c1ccc(NC(=O)C(=O)NCC2CCCO2)cc1 (stereo not given)	4	1	17*	9
COC(=O)C1=C(C)N=c2sc(=Cc3ccoc3)c(=O)n2C1c1ccccc1 (stereo not given)	·	8	·	·
SMILES	Neddylation inh	UCH37 DUB inh	Fh CTSL1 inh	SUMO HTRF inh
COc1ccc(O)c(C=NN=Cc2cccc([N+](=O)[O-])c2)c1	·	3	·	·
COc1ccc2ccc3c(c2c1)N=CC1(O3)N(C)c2ccccc2C1(C)C (stereo not given)	43*	-5	-4	42
Oc1cccc(/C=N/Nc2cc(N3CCCC3)nc(N3CCCC3)n2)c1	8	·	10	93*
Brc1cccc(C=NNc2nn[nH]n2)c1	·	4	·	·
CC(/C=C/c1cccc([N+](=O)[O-])c1)=NNC(=O)c1cccnc1	·	8	·	·
CC(/C=C/c1ccccc1)=NO	·	1	·	·
O=C(NN1C(=O)/C(=C/c2ccc(O)c([N+](=O)[O-])c2)SC1=S)c1ccccc1Cl	-136	24*	8	4
O=C(c1cc2nc(-c3ccco3)cc(C(F)(F)F)n2n1)N1CCCCCC1	56*	-56	3	16
S=C(Nc1cccnc1)Nc1cccc2cnccc12	-41	5	-1	97*
O=C(NN=C/C(Br)=C\c1ccccc1)c1ccco1	·	7	·	·
Cc1cc(C(=O)NN=Cc2cccc([N+](=O)[O-])c2)c(C)o1	·	2	·	·
O=[N+]([O-])c1cc(Cl)cc(C=NNC(=S)Nc2cc(S(=O)(=O)N3CCOCC3)ccc2Cl)c1O	·	23*	·	·
O=C(O)c1ccccc1NS(=O)(=O)c1ccc2c(c1)OCCO2	43*	4	-4	-4
COc1ccc(/C(O)=C2/C(=O)C(=O)N(CCCN3CCOCC3)C2c2ccc(Cl)cc2)cc1 (stereo not given)	-56	·	·	·
COc1cccc(-c2noc(C(C)n3nc(C)c([N+](=O)[O-])c3C)n2)c1 (stereo not given)	0	1	18*	7
CCOC(=O)N1CCC(N2Cc3cccc(C(=O)NCc4ccccn4)c3C2=O)CC1	-14	6	27*	21
Cc1onc(-c2c(Cl)cccc2Cl)c1CON=C(C#N)c1c(Cl)cccc1Cl	·	1	·	·
Cc1nnc(NN=Cc2ccc([N+](=O)[O-])cc2)n1N	·	13	·	·
CCOP(=O)(OCC)C(C)(C)NC(=O)c1cc([N+](=O)[O-])cc([N+](=O)[O-])c1	-43	3	3	8
CC(C)CC(NC(=O)C1CCC(=O)N1)C(=O)NC(CC(C)C)C(=O)N1CCCC1C(N)=O (stereo not given)	2	1	17*	-8
O=C(Cn1ccc(C(F)(F)F)n1)NN=Cc1ccc2c(c1)OCO2	·	0	·	·
CCOc1ccccc1-c1c2cc(O)c(=O)cc-2oc2cc(O)c(O)cc12	-5	16	·	26
O=C(O)COc1ccccc1C=NNC(=O)CSc1nc2ccccc2c(=O)n1-c1ccc(Cl)cc1	·	2	·	·
COc1cc(C=NNC(=O)Cc2ccccc2)cc([N+](=O)[O-])c1O	·	22*	·	·
Cc1ccccc1C=NNC(=O)CSc1nc2ccccc2o1	·	-1	·	·
SMILES	Neddylation inh	UCH37 DUB inh	Fh CTSL1 inh	SUMO HTRF inh
CN1CCN(CC#CC(C)(O)C2CC3C=CC2C3)CC1 (stereo not given)	-2	23*	-5	4
COc1ccc(S(=O)(=O)Nc2cc(Sc3ncn[nH]3)c(O)c3ccccc23)cc1	·	·	·	88*
CCN(C(=S)Nc1cccnc1)c1cccc2ccccc12	-36	-9	6	100*
CN(C)C=NC(=S)Nc1ccc(Cl)c(Cl)c1	·	2	·	·
Cc1cc(C)c(C)c(S(=O)(=O)Nc2ccccc2C(=O)O)c1C	47*	-1	-2	12
CCN(CC)c1ccc(/C=C(/C#N)C(=O)NCc2ccccc2)o1	-302	8	5	-7
c1ccc(CSC2=NNC(c3ccccn3)S2)cc1 (stereo not given)	38*	7	0	-151
O=C(CN1C(=O)C2C3C=CC(C3)C2C1=O)Nc1ccc2nccnc2c1 (stereo not given)	·	-152	20*	24
